Source: PubChem
CR mimetic SO – lowers age-related superoxide in aged yeast cells | S. cerevisiae aged cells, superoxide DHE fluorescence; active compounds read low | superoxide response (% of plate mean), % at 10 µM | actives 0.18% (n = 330,000);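 active means superoxide response under a set limit, about three screen SD below normal, cut at about 65% in these data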;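 further: yeast aged for seven days with compound at 30 °C before DHE staining; 100% = average MFI of all compound-treated wells on the plate with controls excluded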
TRPC4 inh – inhibitors of mouse TRPC4 channel. Q9QUQ5. HEK293 TRPC4beta/mu-opioid, DAMGO-evoked Fluo4 calcium flux; active compounds read low. B-score at 10 µM. actives 0.39% (n = 300,000). AID 2247;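 active means B-score over 3 SD under the library average, no early fluorescence shift, positive overall ratio signal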
Target sequence (Q9QUQ5 whole entry, looked up): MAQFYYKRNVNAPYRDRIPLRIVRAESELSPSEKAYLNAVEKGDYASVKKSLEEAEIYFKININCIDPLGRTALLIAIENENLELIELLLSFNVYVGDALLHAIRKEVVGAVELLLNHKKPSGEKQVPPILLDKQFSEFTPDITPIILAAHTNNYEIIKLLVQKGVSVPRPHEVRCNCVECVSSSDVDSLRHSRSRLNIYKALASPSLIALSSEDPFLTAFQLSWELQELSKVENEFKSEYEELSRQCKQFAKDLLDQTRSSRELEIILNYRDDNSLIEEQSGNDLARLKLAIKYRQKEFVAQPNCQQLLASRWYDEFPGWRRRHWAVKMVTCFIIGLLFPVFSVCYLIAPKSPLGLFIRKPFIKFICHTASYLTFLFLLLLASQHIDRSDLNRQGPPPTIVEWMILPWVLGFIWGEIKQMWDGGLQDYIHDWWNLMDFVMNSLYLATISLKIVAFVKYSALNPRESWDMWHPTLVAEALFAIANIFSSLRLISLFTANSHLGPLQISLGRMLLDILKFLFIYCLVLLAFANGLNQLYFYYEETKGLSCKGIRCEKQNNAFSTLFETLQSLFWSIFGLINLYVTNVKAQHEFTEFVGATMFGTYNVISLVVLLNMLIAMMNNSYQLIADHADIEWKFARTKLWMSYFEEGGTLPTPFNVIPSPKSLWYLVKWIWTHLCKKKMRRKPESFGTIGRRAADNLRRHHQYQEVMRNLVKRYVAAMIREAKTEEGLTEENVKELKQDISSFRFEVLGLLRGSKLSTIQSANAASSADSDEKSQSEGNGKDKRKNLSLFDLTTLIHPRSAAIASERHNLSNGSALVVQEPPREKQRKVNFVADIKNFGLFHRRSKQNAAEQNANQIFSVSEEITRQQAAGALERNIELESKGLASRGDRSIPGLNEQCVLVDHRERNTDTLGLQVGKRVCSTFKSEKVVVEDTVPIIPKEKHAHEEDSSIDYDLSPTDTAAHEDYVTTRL
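Assay system: HEK293 cells with stable TRPC4beta plus mu-opioid receptor expression; Probe or stimulus: DAMGO in two steps, submaximal then maximal; Dosing: single-point compound dosing; Measured by: Fluo4 calcium-dye fluorescence, kinetic read; Read-out basis: B score from integrated Fluo4 fluorescence ratio.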
TRPC6 inhibitor – mouse TRPC6 channel inhibition. Q61143. HEK293-TRPC6, membrane potential dye, ACh-evoked depolarization; active compounds read low. B-score at 10 µM. actives 1.1% (n = 310,000);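 active means B-score under library mean minus 3 SD, initial fluorescence not abnormally high, positive integrated signal ratio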;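 further: B-score derived from integrated fluorescence ratio over the kinetic read; more negative B-score means stronger inhibition of depolarization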
TRPC4 act – activators of mouse TRPC4 channel; Q9QUQ5; actives 0.49% (n = 310,000); B-score at 10 µM; HEK293 TRPC4beta/mu-opioid, Fluo4 calcium fluorescence; active compounds read high;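 active means B-score above 5 SD of library B-scores, and initial fluorescence ratio not above library mean plus 5 SD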;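 further: positive B-score marks a calcium rise read as TRPC4 activation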
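Material: TRPC4beta and mu-opioid receptor HEK293 stable cells | Incubation: 45 min room-temperature Fluo4 loading, 110 s read | Detection: Kinetic Fluo4 calcium fluorescence | Measure: Integrated baseline-normalised fluorescence ratio, converted to per-well B score | Benchmarks: Low control buffer alone, high control maximal DAMGO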
TRPC6 act – mouse TRPC6 channel activation. Q61143. HEK293-TRPC6 membrane potential dye fluorescence; active compounds read high. B-score at 10 µM. actives 0.13% (n = 310,000);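 active means B-score of the integrated fluorescence ratio above library mean plus 3 SD, and starting fluorescence ratio within library mean plus 5 SD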;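 further: higher score means more depolarization so channel activation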
TRPC4 potent – TRPC4 (mouse) allosteric potentiation | Q9QUQ5 | HEK293 TRPC4beta/mu-opioid, DAMGO EC20, Fluo-4 Ca2+ flux; active compounds read high | B-score at 10 µM | actives 0.42% (n = 310,000) | AID 2227;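 active means B-score of calcium response area above 5 SD of library B-scores, with initial fluorescence ratio within 5 SD of library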;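 further: B-score of integrated fluorescence ratio over time as area under calcium response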
TRPC4 sel inh 2 – mouse TRPC4 off-target activity of TRPC6 inhibitors, second screen; shares compounds with TRPC6 inhibitor; HEK293 TRPC4/MOR, membrane potential dye fluorescence; channel activated by saturating DAMGO dose; inhibition, % at 10 µM; actives 42% (n = 920); AID 2776;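 active means compounds whose fluorescence signal differed from control wells by over 3 SD, either direction, in both duplicate plates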
TRPC4 spec – tests whether TRPC6 inhibitors also affect mouse TRPC4; shares compounds with TRPC6 inhibitor; HEK293 TRPC4/mu-opioid, membrane potential fluorescence; activity change, negative = inhibition, % at 10 µM; actives 61% (n = 920);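 active means rise or fall in signal beyond 3 SD of buffer-only wells in both replicate plates, either sign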;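 further: integrated kinetic ratio of fluorescence range over baseline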
HEK293 MPD ctr 2-1 – second check of TRPC6 inhibitor effects in parental HEK293 cells; shares compounds with TRPC6 inhibitor; parental HEK293 membrane potential dye fluorescence; maximal acetylcholine challenge after compound addition; signal change vs control, % at 10 µM; actives 31% (n = 920);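 active means membrane potential signal moving either way by over 3 SD of the maximum-effect control, in both duplicate plates, meaning non-specific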
HEK293 MPD ctr-1 – counter-screen for TRPC6 inhibitors: effect in parental HEK293 cells. shares compounds with TRPC6 inhibitor. AID 2780. actives 60% (n = 920). membrane potential signal change, % at 10 µM. parental HEK293 membrane potential dye fluorescence;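 active means membrane potential signal shifting up or down by more than 3 SD of buffer-only wells, on both duplicate plates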
HEK293 MPD ctr-2 – checks TRPC6 modulator effects in parental HEK293 cells; shares compounds with TRPC6 inhibitor; membrane potential dye fluorescence; membrane potential signal change, % at 10 µM; actives 51% (n = 2,400); AID 488924;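 active means membrane potential signal moves up or down beyond 5 SD from buffer-only wells, on both duplicate plates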
HEK293 MPD ctr 2-2 – second counter-screen for TRPC6 modulators: effect in parental HEK293 cells | actives 14% (n = 2,400) | inhibition, % at 10 µM | shares compounds with TRPC6 inhibitor | membrane potential dye fluorescence; after compound, maximal acetylcholine stimulation;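 active means membrane potential signal drops by more than 5 SD from the mean control signal, in both duplicate plates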;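 further: plate controls were acetylcholine ECmax control wells for no effect and buffer only wells for full effect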
TRPC4/MOR mod – mouse TRPC4 off-target activity of TRPC6 modulators; shares compounds with TRPC6 inhibitor; HEK293 TRPC4/mu-opioid, membrane potential fluorescence; percent change from control (negative = decrease, positive = increase), % at 10 µM; actives 69% (n = 2,400);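 active means membrane potential signal moved up or down beyond 5 SD of buffer control wells, in both duplicate plates, actives on both sides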;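 further: plate controls were assay buffer wells for no effect and DAMGO maximal-effect wells for full effect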
TRPC4 ctr inh 2 – second selectivity test of TRPC6 modulators against mouse TRPC4. shares compounds with TRPC6 inhibitor. HEK293 TRPC4/mu-opioid, membrane potential dye fluorescence; stimulated with maximal-effect DAMGO. inhibition, % at 10 µM. actives 55% (n = 2,400);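 active means drop in membrane potential signal beyond 5 SD of the control wells in both duplicate plates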;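 further: TRPC4 counter screen for TRPC6 hits run under conditions tuned for TRPC6 not TRPC4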
TRPC6 block conf – confirmation of mouse TRPC6 inhibitors; shares compounds with TRPC6 inhibitor; HEK293-TRPC6, membrane potential dye, ACh-evoked depolarization; inhibition, % at 10 µM; actives 43% (n = 3,300); AID 488960;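 active means fluorescence ratio falls more than 5 SD below the full-stimulation control mean, in both duplicate runs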;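 further: integrated fluorescence ratio of peak minus minimum over baseline after agonist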
TRPC6 act confirm – confirmation of mouse TRPC6 activators | shares compounds with TRPC6 inhibitor | HEK293-TRPC6 membrane potential dye fluorescence, FDSS | activation, % at 10 µM | actives 11% (n = 2,800);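 active means ratio signal rise beyond 5 SD above unstimulated control wells' mean, seen in both duplicate runs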;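 further: plate controls were buffer EC0 wells for no effect and acetylcholine ECmax response for full effect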
* = called active by the depositor; i = inactive; / = not tested or not shown. Most compounds without a hit are left out; they make up all but 2.3% or so of the library.

SMILES | CR mimetic SO | TRPC4 inh | TRPC6 inhibitor | TRPC4 act | TRPC6 act | TRPC4 potent | HEK293 MPD ctr-2 | HEK293 MPD ctr 2-2 | TRPC4/MOR mod | TRPC4 ctr inh 2 | TRPC6 block conf | TRPC6 act confirm | others
CCSc1ccc2cc(OC)ccc2[n+]1CC | 81 | i | -7.6* | i | i | i | / | / | / | / | 62%* | i | TRPC4 sel inh 2=76%*;TRPC4 spec=-21%*;HEK293 MPD ctr 2-1=39%*;HEK293 MPD ctr-1=-314%*
Cc1ccc2sc(N(CCCN(C)C)C(=O)c3ccc(Br)s3)nc2c1C | 93 | i | -6.5* | i | i | i | i | i | -20%* | 80%* | i | i
CN1CCC(OC(c2ccccc2)c2ccccc2)CC1 | 105 | i | -6.6* | i | i | i | / | / | / | / | 66%* | / | TRPC4 sel inh 2=i;TRPC4 spec=8.7%*;HEK293 MPD ctr 2-1=-5.0%*;HEK293 MPD ctr-1=11%*
C=CCN1C(=O)S/C(=C\c2ccc(N3CCOCC3)cc2C)C1=O | 100 | i | i | i | i | i | / | / | / | / | / | /
NCCCn1cnc2ccccc21 | 90 | i | i | i | i | i | / | / | / | / | / | /
Cc1ccc2c(CC(=O)NCC(C)(C)N3CCOCC3)coc2c1 | 103 | i | i | i | i | i | / | / | / | / | / | /
CC(C)C(C)NC(=O)CSc1nnc(-c2c[nH]c3ccccc23)o1 (stereo not given) | 100 | i | i | i | i | i | / | / | / | / | / | /
CC(NC(=O)c1ccc(Br)cc1)c1ccc2c(c1)CCCC2 (stereo not given) | 118 | i | i | i | i | i | / | / | / | / | / | /
CCOC(=O)CNC(=O)Cn1cnc2c(nnn2-c2ccc(OC)cc2)c1=O | 117 | i | -9.5* | i | i | i | / | / | / | / | i | i | TRPC4 sel inh 2=i;TRPC4 spec=i;HEK293 MPD ctr 2-1=i;HEK293 MPD ctr-1=i
CCCCn1nc(NC(=O)COC)c2cc3ccc(C)cc3nc21 | 99 | i | i | i | i | i | / | / | / | / | / | /
CC(=O)Nc1nnc(SCC(=O)N2CCN(Cc3ccccc3)CC2)s1 | 92 | i | i | i | i | i | / | / | / | / | / | /
COc1ccc(CCN2CC(C(=O)NCc3ccco3)CC2=O)cc1OC (stereo not given) | 108 | i | i | i | i | i | / | / | / | / | / | /
CC(C)(C)NC(=O)C(c1ccc(F)cc1)N(Cc1ccco1)C(=O)CCC(=O)Nc1ccccn1 (stereo not given) | 108 | i | -6* | i | i | i | 354%* | i | 78%* | i | i | /
Clc1ccc(Nc2ncnc3c2cnn3-c2ccccc2)cc1 | 103 | i | i | i | i | i | / | / | / | / | / | /
CCN(CC)S(=O)(=O)c1cccc(NC(=O)CNC2CCCCCC2)c1 | 93 | i | -6.5* | i | i | i | i | i | i | 66%* | 43%* | i
CN(C)CCCN(C(=O)c1ccc(S(=O)(=O)N2CCCCCC2)cc1)c1nc2c(F)cc(F)cc2s1 | 102 | i | -5.2* | 157* | i | i | i | i | 20%* | 103%* | i | i
COc1cc(S(=O)(=O)N2CCCC2)c(C)cc1C | 110 | i | i | i | i | i | / | / | / | / | / | /
CCOC(=O)c1c(NC(=O)CSc2nnc(C)c(=O)[nH]2)sc(C)c1-c1ccc(C)cc1 | 91 | i | i | i | 14* | i | 136%* | i | 36%* | i | i | 86%*
N#CC1=C(N)Oc2cc(N)ccc2C1c1ccc(F)cc1F (stereo not given) | 102 | i | i | 64* | 39* | i | 121%* | i | i | i | i | 27%*
Cc1cc(C)c(S(C)(=O)=O)c(S(=O)c2ccc(Cl)cc2)n1 (stereo not given) | 91 | i | i | i | i | i | / | / | / | / | / | /
Cc1cc(NC(=O)CSc2ccc3nnc(-c4cccs4)n3n2)no1 | 101 | i | -5.3* | i | i | i | -159%* | i | -36%* | i | i | i
Cc1[nH]c2c(C)cccc2c1CCNS(=O)(=O)c1cccc([N+](=O)[O-])c1 | 105 | i | -8.7* | i | i | i | -100%* | i | -26%* | 32%* | i | i
S=C(Nc1ccccc1)NC1CCN(Cc2ccccc2)CC1 | 88 | i | i | i | i | i | / | / | / | / | / | /
COC(=O)C1=C(C)N(CCc2c[nH]c3ccc(OC)cc23)C(=O)C1 | 109 | i | i | i | i | i | / | / | / | / | / | /
COc1cccc(Nc2ccc([N+](=O)[O-])c3nonc23)c1 | 109 | i | i | i | i | i | / | / | / | / | / | /
CCOC(=O)C1CCN(C(=O)C(C)c2ccc([N+](=O)[O-])cc2)CC1 (stereo not given) | 110 | i | -5* | i | i | i | i | i | 12%* | i | i | /
c1ccc(-c2nc(N3CCNCC3)nc3ccccc23)cc1 | 87 | i | -8* | i | i | 18* | / | / | / | / | i | i | TRPC4 sel inh 2=40%*;TRPC4 spec=i;HEK293 MPD ctr 2-1=i;HEK293 MPD ctr-1=4.7%*
COc1ccc(-c2nc3ccccc3c(=O)n2CCOc2ccc(C)cc2C)cc1 | 82 | i | i | i | i | i | / | / | / | / | / | /
